From PMC11168086 (RSC Advances, 2024)
Converted amounts (≈) assume the structure as drawn.

Tests used:
[1] = Intestinal-specific PAMPA; format: in vitro ADME; details: pH 6.5
In short: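 Donor solutions at nominal 500 μM came from 10 mM DMSO stocks diluted in phosphate donor buffer, pH 6.5. The acceptor buffer held 5% DMSO. The membrane was phosphatidylcholine plus cholesterol in chloroform/dodecane/hexane (5:25:70 v/v). Plates were incubated 4 h at 37 °C, covered. Acceptor UV-vis absorbance was read over 250–500 nm. Pa was calculated by the Wohnsland–Faller equation from acceptor versus equilibrium absorbance at λmax.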

[2] = system: A2780 (ovarian cancer) cells; test: MTT antiproliferative assay, A2780; format: cell-based, human; details: for IC50: Homo sapiens, A2780, 72 h; for Lipophilic efficiency (LipE = pIC50 – logP): A2780
In short: (§1)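 Cells from ECACC were grown in MEM with 10% FBS, non-essential amino acids and penicillin-streptomycin, at 37 °C and 5% CO2. Cells were seeded at 5000 per well, left overnight, then exposed to test compound 72 h. MTT was added for 4 h, and formazan was dissolved in DMSO (60 min, 37 °C) and read at 545 nm. Compounds giving >50% inhibition at 10 μM were rerun over 0.1–30 μM for IC50. Two independent experiments used five wells each, with cisplatin as positive control.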

[3] = Kinetic aqueous solubility; format: physicochemical; details: PBS buffer, pH 7.4, aqueous buffer, kinetic from dmso stock
In short: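 10 mM DMSO stocks were diluted into PBS pH 7.4 to a 500 μM target and shaken 2 h at room temperature. Samples were vacuum-filtered, diluted with acetonitrile to prevent precipitation, and scanned by UV-vis over 250–500 nm. Concentration was derived from a 3-point calibration at each compound's λmax.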

[4] = system: MCF7 (breast cancer) cells; test: MTT antiproliferative assay, MCF7; format: cell-based, human; details: for IC50: Homo sapiens, MCF7, 72 h, MCF-7, MTT, 72 h; for Lipophilic efficiency (LipE = pIC50 – logP): MCF-7
In short: as §1

[5] = system: HeLa (cervical cancers) cells; test: MTT antiproliferative assay, HeLa; format: cell-based, human; details: for IC50: Homo sapiens, 72 h
In short: as §1

[6] = system: MDA-MB-231 (breast cancer) cells; test: MTT antiproliferative assay, MDA-MB-231; format: cell-based, human; details: for IC50: Homo sapiens, MDA-MB-231, 72 h, MDA-MB-231, MTT, 72 h; for Lipophilic efficiency (LipE = pIC50 – logP): MDA-MB-231
In short: as §1

Structure (SMILES) | Papp at 4 h, 500 μM [1] | IC50 [2] | solubility kinetic at 2 h [3] | IC50 [4] | Lipophilic efficiency (LipE = pIC50 – logP) [4] | Lipophilic efficiency (LipE = pIC50 – logP) [5] | IC50 [5] | IC50 [6] | Lipophilic efficiency (LipE = pIC50 – logP) [2] | Lipophilic efficiency (LipE = pIC50 – logP) [6]
COc1cccc(CNC[C@@](C)(O)[C@@H]2CC[C@@H](C)C[C@H]2OCc2ccccc2)c1 [Compound 11a] | 1.8 ± 0.5 ×10⁻⁶ cm/s | 12.5 µM | 82 ± 2.2 µM (≈ 32.6 µg/mL) | 2 µM | 0.32 | −0.19 | 6.3 µM | 11.7 µM |  | 
C[C@@H]1CC[C@@H]([C@@](O)(CNCc2ccccc2)COCc2ccc(F)cc2)[C@H](OCc2ccc(F)cc2)C1 [Compound 44b] | 23.2 ± 2.7 ×10⁻⁶ cm/s | 2.1 µM | 97 ± 2.8 µM (≈ 49.4 µg/mL) | 0.96 µM | −0.63 | −1.12 | 3 µM | 2.7 µM | −0.97 | −1.08
C[C@@H]1CC[C@@H]([C@](C)(O)CNCc2cccc(F)c2)[C@H](OCc2ccccc2)C1 [Compound 8a] | 9.8 ± 1.2 ×10⁻⁶ cm/s | 9.3 µM | 31.8 ± 1 µM (≈ 12.3 µg/mL) | 3.5 µM | 0.17 | 0.00 | 5.2 µM | 9.9 µM | −0.25 | −0.28
